Eleven compounds from ChEMBL document CHEMBL1147785, “Novel peptidomimetic cysteine protease inhibitors as potential antimalarial agents” (J Med Chem, 2006) can be followed below.

SMILES strings stand for the structures. pIC50: −log10 of the molar value. Calls of active or inactive are those of the source. The rule behind the calls is not given here. Residues, ends and D or L forms follow the SMILES beside them. *: point of attachment. Cbz = O=C(OCc1ccccc1)*

In assay [1] the target is T1, Falcipain 2B (Plasmodium falciparum, UniProt Q3HTL5).
T1 sequence (Q3HTL5 whole entry): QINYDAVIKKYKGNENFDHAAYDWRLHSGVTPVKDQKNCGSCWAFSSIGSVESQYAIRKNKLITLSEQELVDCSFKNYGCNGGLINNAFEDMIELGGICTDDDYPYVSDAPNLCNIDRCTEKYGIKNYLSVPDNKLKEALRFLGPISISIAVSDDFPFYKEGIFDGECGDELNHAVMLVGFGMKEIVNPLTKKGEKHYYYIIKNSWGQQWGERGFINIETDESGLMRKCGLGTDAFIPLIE
Briefly: Inhibition of Plasmodium falciparum recombinant FP2B fused with maltose binding protein. The procedure, abridged: (§1)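 Recombinant enzyme expressed in E. coli as a maltose binding protein fusion. Fluorescence assay using the fluorogenic substrate Z-Leu-Arg-AMC, with inhibitor at various concentrations. Hydrolysis rate was compared with DMSO-only negative controls and with positive controls containing a standard papain-family cysteine protease aldehyde inhibitor. Results are given as IC50.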

Assay [2] addresses T2, Caspase-6 (Homo sapiens) (UniProt P55212).
T2 sequence (whole entry): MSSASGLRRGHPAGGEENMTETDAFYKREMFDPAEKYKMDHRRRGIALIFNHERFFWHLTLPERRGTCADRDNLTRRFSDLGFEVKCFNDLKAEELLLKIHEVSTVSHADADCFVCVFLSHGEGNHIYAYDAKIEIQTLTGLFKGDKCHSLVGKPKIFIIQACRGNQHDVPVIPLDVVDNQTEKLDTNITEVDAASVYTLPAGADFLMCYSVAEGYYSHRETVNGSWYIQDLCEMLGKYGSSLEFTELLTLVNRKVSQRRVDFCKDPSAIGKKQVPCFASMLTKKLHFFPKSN
Briefly: Inhibition of human recombinant caspase6 upto 50 uM.

The target in assay [3] is T3, Caspase-7 (Homo sapiens) (UniProt P55210).
T3 sequence (whole entry): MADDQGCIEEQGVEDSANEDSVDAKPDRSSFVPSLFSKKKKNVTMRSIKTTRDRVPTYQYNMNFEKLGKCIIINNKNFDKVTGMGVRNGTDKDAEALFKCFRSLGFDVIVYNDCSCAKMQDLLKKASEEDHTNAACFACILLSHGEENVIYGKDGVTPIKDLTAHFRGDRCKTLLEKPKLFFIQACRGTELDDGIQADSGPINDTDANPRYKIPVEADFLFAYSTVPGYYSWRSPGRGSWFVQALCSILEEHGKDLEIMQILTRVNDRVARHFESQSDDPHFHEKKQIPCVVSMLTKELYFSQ
Briefly: Inhibition of human recombinant caspase7 upto 50 uM.

Assay [4] addresses Caspase-8 (Homo sapiens) (UniProt Q14790). Briefly: Inhibition of human recombinant caspase8 upto 50 uM.
In assay [5] the target is T4, Falcipain 2 (Plasmodium falciparum, UniProt Q9N6S8).
T4 sequence (Q9N6S8 whole entry): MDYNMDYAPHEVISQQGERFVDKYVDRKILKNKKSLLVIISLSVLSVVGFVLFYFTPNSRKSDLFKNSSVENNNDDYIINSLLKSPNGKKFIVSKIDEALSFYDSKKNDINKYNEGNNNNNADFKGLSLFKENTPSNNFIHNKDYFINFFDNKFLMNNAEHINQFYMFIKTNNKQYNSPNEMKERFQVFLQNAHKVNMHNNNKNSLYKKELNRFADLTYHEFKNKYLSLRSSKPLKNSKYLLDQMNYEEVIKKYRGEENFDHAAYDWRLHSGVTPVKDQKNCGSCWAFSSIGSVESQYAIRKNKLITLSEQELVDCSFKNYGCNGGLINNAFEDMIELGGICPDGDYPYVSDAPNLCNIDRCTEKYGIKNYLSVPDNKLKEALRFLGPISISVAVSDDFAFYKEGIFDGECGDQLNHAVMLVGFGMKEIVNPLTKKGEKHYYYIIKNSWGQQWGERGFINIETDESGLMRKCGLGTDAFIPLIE
The assay can be described thus: Inhibition of Plasmodium falciparum recombinant FP2A fused with maltose binding protein. The procedure, abridged: as §1

The target in assay [6] is T5, Caspase-1 (Homo sapiens) (UniProt P29466).
T5 sequence (whole entry): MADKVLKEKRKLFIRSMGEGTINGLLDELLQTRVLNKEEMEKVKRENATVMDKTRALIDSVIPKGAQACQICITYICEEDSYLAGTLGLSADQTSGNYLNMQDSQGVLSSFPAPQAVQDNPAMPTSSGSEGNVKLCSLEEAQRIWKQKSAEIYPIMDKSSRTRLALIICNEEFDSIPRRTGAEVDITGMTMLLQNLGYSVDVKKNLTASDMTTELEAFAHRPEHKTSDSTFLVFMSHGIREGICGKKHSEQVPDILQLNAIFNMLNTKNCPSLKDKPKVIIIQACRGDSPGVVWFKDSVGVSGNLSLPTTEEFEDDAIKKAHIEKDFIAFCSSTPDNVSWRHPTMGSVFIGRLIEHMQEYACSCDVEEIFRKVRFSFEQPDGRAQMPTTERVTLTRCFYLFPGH
The assay can be described thus: Inhibition of human recombinant caspase1 upto 50 uM.

Assay [7] concerns the target T6, Caspase-3 (Homo sapiens) (UniProt P42574).
T6 sequence (whole entry): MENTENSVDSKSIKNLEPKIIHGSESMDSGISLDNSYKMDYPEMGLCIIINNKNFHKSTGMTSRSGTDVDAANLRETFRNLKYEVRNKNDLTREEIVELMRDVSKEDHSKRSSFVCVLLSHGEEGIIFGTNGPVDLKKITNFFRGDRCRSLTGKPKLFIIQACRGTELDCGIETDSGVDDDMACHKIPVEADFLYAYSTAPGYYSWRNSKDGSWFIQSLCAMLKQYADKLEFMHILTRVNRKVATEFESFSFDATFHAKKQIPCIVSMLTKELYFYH
Briefly: Inhibition of human recombinant caspase3 upto 50 uM.

Assay [8] concerns the target T7, Caspase-5 (Homo sapiens) (UniProt P51878).
T7 sequence (whole entry): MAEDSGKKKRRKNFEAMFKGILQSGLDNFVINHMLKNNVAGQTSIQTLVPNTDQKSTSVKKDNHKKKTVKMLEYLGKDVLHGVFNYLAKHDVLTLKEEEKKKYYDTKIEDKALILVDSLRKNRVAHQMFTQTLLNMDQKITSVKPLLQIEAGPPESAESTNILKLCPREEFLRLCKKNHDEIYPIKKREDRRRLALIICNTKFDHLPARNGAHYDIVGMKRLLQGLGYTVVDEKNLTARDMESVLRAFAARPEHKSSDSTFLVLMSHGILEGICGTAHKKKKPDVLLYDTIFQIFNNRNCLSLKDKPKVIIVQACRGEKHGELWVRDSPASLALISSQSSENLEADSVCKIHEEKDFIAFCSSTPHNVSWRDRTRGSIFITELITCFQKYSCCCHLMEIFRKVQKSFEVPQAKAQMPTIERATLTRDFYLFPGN
The assay can be described thus: Inhibition of human recombinant caspase5 upto 50 uM.

Chain of Caspase-8 (Homo sapiens) (Q14790 217-374 limits assumed): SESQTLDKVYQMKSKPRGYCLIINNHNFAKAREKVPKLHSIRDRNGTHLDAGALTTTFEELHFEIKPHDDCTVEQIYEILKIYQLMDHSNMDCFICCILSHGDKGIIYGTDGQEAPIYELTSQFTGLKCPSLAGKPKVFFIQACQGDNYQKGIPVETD
Chain of Caspase-8 (Homo sapiens) (Q14790 385-479 limits assumed): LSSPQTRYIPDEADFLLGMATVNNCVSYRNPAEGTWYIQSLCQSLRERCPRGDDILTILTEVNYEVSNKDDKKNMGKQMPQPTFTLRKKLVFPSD

`O=C(CN1C(=O)[C@H](COC(=O)Nc2ccc(Cl)cc2C(F)(F)F)N=C(c2ccccc2)c2ccccc21)N[C@H]1CC(=O)OC1O` (stereo partly drawn): the pIC50 in assay [1] is 4.71; in assay [5], 4.99. Also, the result in assay [2], in assay [3], in assay [4], in assay [6], in assay [7] and in assay [8] was inactive.
On to `O=C(CN1C(=O)[C@@H](COC(=O)Nc2ccc(F)cc2F)N=C(c2ccccc2)c2ccccc21)N[C@H]1CC(=O)OC1O` (stereo partly drawn), for which the results for the pIC50 in assay [1] and in assay [5] were 4.83 and 4.87, respectively. In addition, the outcome in assay [2], in assay [3], in assay [4], in assay [6], in assay [7] and in assay [8] was inactive.
Regarding `O=C(CN1C(=O)[C@@H](COC(=O)Nc2ccc(F)cc2)N=C(c2ccccc2)c2ccccc21)N[C@H]1CC(=O)OC1O` (stereo partly drawn), the pIC50 in assay [1] is 4.92; in assay [5] it was 4.79. For the same compound, the outcome in assay [2], in assay [3], in assay [4], in assay [6], in assay [7] and in assay [8] was inactive.
`CC(C)[C@H](NC(=O)OCc1ccccc1)C(=O)N[C@H](C=O)Cc1ccccc1` (Cbz-Val-Phe-aldehyde): the pIC50 in assay [1] and in assay [5] was 5.30 each time. Also, the outcome in assay [2], in assay [3], in assay [4], in assay [6], in assay [7] and in assay [8] was inactive.
As to `O=C(CN1C(=O)[C@@H](COC(=O)Nc2c(F)cc(F)cc2Br)N=C(c2ccccc2)c2ccccc21)N[C@H]1CC(=O)OC1O` (stereo partly drawn), the pIC50 in assay [1] was 4.67; in assay [5], 4.72. Besides, the result in assay [2], in assay [3], in assay [4], in assay [6], in assay [7] and in assay [8] was inactive.
`O=C(CN1C(=O)[C@@H](COC(=O)Nc2ccc(Cl)cc2)N=C(c2ccccc2)c2ccccc21)N[C@H]1CC(=O)OC1O` (stereo partly drawn): the pIC50 in assay [1] was 5.02; in assay [5], 4.82. The outcome in assay [2], in assay [3], in assay [4], in assay [6], in assay [7] and in assay [8] was inactive.
On to `O=C(CN1C(=O)[C@@H](COC(=O)Nc2cccc3ccccc23)N=C(c2ccccc2)c2ccccc21)N[C@H]1CC(=O)OC1O` (stereo partly drawn), for which the negative logarithm of the IC50 (pIC50) is 4.75 in assay [1] and 4.95 in assay [5]. The outcome in assay [2], in assay [3], in assay [4], in assay [6], in assay [7] and in assay [8] was inactive.
For `O=C(CN1C(=O)[C@@H](COC(=O)Nc2ccccc2)N=C(c2ccccc2)c2ccccc21)N[C@H]1CC(=O)OC1O` (stereo partly drawn), the figures for the pIC50 in assay [1] and in assay [5] were 4.70 and 4.67, respectively. The outcome in assay [2], in assay [3], in assay [4], in assay [6], in assay [7] and in assay [8] was inactive.
For the compound `COc1ccc(NC(=O)OC[C@H]2N=C(c3ccccc3)c3ccccc3N(CC(=O)N[C@H]3CC(=O)OC3O)C2=O)cc1` (stereo partly drawn), the pIC50 was 4.85 in assay [1] and 5.06 in assay [5]. Further, the outcome in assay [2], in assay [3], in assay [4], in assay [6], in assay [7] and in assay [8] was inactive.
On to `Cc1cc(Cl)ccc1NC(=O)OC[C@H]1N=C(c2ccccc2)c2ccccc2N(CC(=O)N[C@H]2CC(=O)OC2O)C1=O` (stereo partly drawn), for which the pIC50 is 4.95 in assay [1] and 5.08 in assay [5]. In addition, the outcome in assay [2], in assay [3], in assay [4], in assay [6], in assay [7] and in assay [8] was inactive.
As for `O=C(CN1C(=O)[C@@H](COC(=O)Nc2ccc(Cl)cc2C(F)(F)F)N=C(c2ccccc2)c2ccccc21)N[C@H]1CC(=O)OC1O` (stereo partly drawn), the pIC50 in assay [1] is 4.59; in assay [5], 5.06. The outcome in assay [2], in assay [3], in assay [4], in assay [6], in assay [7] and in assay [8] was inactive.

As usually defined, the pIC50 is the IC50 on a negative log10 scale, so that one unit is a factor of ten.
